From ChEMBL document CHEMBL1151259, “Hemisynthetic secofriedelane triterpenes with inhibitory activity against the growth of human tumor cell lines in vitro” (J Nat Prod, 2004)

Experiments:
[1] = test system: SF-268; assay: Cytotoxicity against human SF268 cells after 48 hrs by SRB assay; type: functional, cell-based; conditions: SF-268, 48 h
Outline: (§1)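 Compounds dissolved in DMSO and freshly diluted in culture medium, final DMSO 0.25%. Growth inhibition read by sulforhodamine B protein staining per the NCI screening protocol. Doxorubicin as positive control. GI50 given as mean ± SEM of 3-6 independent experiments, each in duplicate.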

[2] = test system: MCF7; assay: Cytotoxicity against human MCF7 cells after 48 hrs by SRB assay; type: functional, cell-based; conditions: MCF7, 48 h; outline: as §1
[3] = test system: NCI-H460; assay: Cytotoxicity against human NCI-H460 cells after 48 hrs by SRB assay; type: functional, cell-based; conditions: NCI-H460, 48 h; outline: as §1
[4] = Antiproliferative activity against human lymphocytes; type: cell-based; conditions: Lymphocyte

Row | SMILES | GI50 [1] [µM] | GI50 [2] [µM] | GI50 [3] [µM] | IC50 [1] [µM] | IC50 [2] [µM] | IC50 [3] [µM] | IC50 [4] [µM]
1 | CC(=O)[C@@]1(C)CC[C@H]2[C@@](C)(CC[C@@]3(C)[C@@H]4CC(C)(C)CC[C@]4(C)CC[C@]23C)[C@@H]1CC(=O)O | 12.9 | 10.9 | 17.6 | – | – | – | –
2 | COC(=O)C[C@H]1[C@]2(C)CC[C@@]3(C)[C@@H]4CC(C)(C)CC[C@]4(C)CC[C@]3(C)[C@H]2CC[C@]1(C)C(C)=O | 106 | 101 | 93.9 | – | – | – | –
3 | CC(=O)[C@@]1(C)CC[C@H]2[C@@](C)(CC[C@@]3(C)[C@@H]4CC(C)(C)CC[C@]4(C)CC[C@]23C)[C@@H]1CCC(=O)O | 24.6 | 26.9 | 32.8 | – | – | – | –
4 | CC1(C)CC[C@]2(C)CC[C@]3(C)[C@H]4CC[C@@]5(C)[C@@H](CCC(=O)[C@@]5(C)O)[C@]4(C)CC[C@@]3(C)[C@@H]2C1 | > 110 | > 110 | > 110 | – | – | – | –
5 | CC1(C)CC[C@]2(C)CC[C@]3(C)[C@H]4CC[C@@]5(C)[C@@H](CCC(=O)[C@]5(C)O)[C@]4(C)CC[C@@]3(C)[C@@H]2C1 | > 50 | > 50 | > 50 | – | – | – | –
6 | COC(=O)CC[C@H]1[C@]2(C)CC[C@@]3(C)[C@@H]4CC(C)(C)CC[C@]4(C)CC[C@]3(C)[C@H]2CC[C@]1(C)C(C)=O | > 110 | > 110 | > 110 | – | – | – | –
7 | C[C@@H](C(=O)O)[C@@]1(C)CC[C@H]2[C@@](C)(CC[C@@]3(C)[C@@H]4CC(C)(C)CC[C@]4(C)CC[C@]23C)[C@@H]1CC=O | – | – | – | 5.4 | 5.4 | 5.4 | 10.7
8 | COc1cccc2c1C(=O)c1c(O)c3c(c(O)c1C2=O)C[C@@](O)(C(=O)CO)C[C@@H]3O[C@H]1C[C@H](N)[C@H](O)[C@H](C)O1 [DOXORUBICIN] | 0.094 | 0.0428 | 0.094 | – | – | – | –
